Here are results for 24 compounds from ChEMBL document CHEMBL1157624, “Targeting Alzheimer's disease: Novel indanone hybrids bearing a pharmacophoric fragment of AP2238” (Bioorg Med Chem, 2010).

Assay [1] has as its target T1, Acetylcholinesterase (Homo sapiens, UniProt P22303). Put plainly: Inhibition of human recombinant AChE preincubated for 20 mins before substrate addition by Ellman's method.
The target of the next assay is Cholinesterase (Homo sapiens, UniProt P06276). Put plainly: Inhibition of human BuChE preincubated for 20 mins before substrate addition by Ellman's method. In a few lines: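 Ellman assay using BuChE from human serum at 0.02 unit/mL in 0.1 M potassium phosphate pH 8.0 with 340 µM DTNB. Compound and enzyme preincubated 20 min at 37 °C, then 550 µM butyrylthiocholine iodide added. Blank lacks enzyme. Five concentrations chosen to give 20–80% inhibition, each in triplicate. IC50 read graphically from log concentration vs % inhibition. Mean of two independent measurements.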

The species entered for the next assay is Homo sapiens. In words: Selectivity ratio of IC50 for human BuChE to human recombinant AChE. In a few lines:
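Ellman assay in 0.1 M potassium phosphate pH 8.0 with 340 µM DTNB, enzyme at 0.02 unit/mL: human recombinant AChE with 550 µM acetylthiocholine, serum-derived human BuChE with 550 µM butyrylthiocholine. Compounds preincubated with enzyme 20 min at 37 °C. IC50 from five-point curves run in triplicate, mean of two experiments. Ratio = IC50 BuChE / IC50 AChE.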

For assay [2], the target named is T1, Acetylcholinesterase. Put plainly: Inhibition of human recombinant AChE-mediated hydrolysis of acetylcholine by Lineweaver-Burke plot analysis. In a few lines:
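Steady-state kinetics on human recombinant AChE with acetylthiocholine as substrate at low concentrations (0.60–0.06 mM) and inhibitor at increasing concentrations (range 0–50 nM). Initial velocities were plotted as 1/v versus 1/[ATCh]. Plots were fitted by weighted least squares, taking the variance of v as a constant percentage of v, to estimate the competitive inhibition constant Ki.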

The target in assay [3] is T1, Acetylcholinesterase. In words: Inhibition of human recombinant AChE-induced amyloid beta (1-40) aggregation at 100 uM by thioflavin T fluorescence assay. In a few lines: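 Abeta40, lyophilised from HFIP and dissolved in DMSO, held at final 230 µM. Co-incubated with human recombinant AChE at final 2.30 µM (Abeta:AChE 100:1), with or without inhibitor at final 100 µM. Incubation 24 h at room temperature in 0.215 M sodium phosphate pH 8.0, run in duplicate. ThT read in glycine–NaOH pH 8.5 at ex 446/em 490 nm, subtracting ThT and AChE background. % inhibition = 100 − (IFi/IFo × 100).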

Assay [4] is described as follows: Inhibition of amyloid beta (1-42) self-aggregation at 10 uM after 24 hrs by thioflavin T-based fluorometric assay. In a few lines: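 Abeta42 from stable 500 µM stock, incubated at final 50 µM in 10 mM phosphate buffer pH 8.0 with 10 mM NaCl, 30 °C for 24 h, with or without compound at 10 µM. Diluted into 50 mM glycine–NaOH pH 8.5 with 1.5 µM thioflavin T. Fluorescence read by 300 s scan at ex 446/em 490 nm, plateau values averaged after ThT background subtraction. % inhibition taken from ± inhibitor intensity ratio.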

Chain of Cholinesterase (P06276 whole entry): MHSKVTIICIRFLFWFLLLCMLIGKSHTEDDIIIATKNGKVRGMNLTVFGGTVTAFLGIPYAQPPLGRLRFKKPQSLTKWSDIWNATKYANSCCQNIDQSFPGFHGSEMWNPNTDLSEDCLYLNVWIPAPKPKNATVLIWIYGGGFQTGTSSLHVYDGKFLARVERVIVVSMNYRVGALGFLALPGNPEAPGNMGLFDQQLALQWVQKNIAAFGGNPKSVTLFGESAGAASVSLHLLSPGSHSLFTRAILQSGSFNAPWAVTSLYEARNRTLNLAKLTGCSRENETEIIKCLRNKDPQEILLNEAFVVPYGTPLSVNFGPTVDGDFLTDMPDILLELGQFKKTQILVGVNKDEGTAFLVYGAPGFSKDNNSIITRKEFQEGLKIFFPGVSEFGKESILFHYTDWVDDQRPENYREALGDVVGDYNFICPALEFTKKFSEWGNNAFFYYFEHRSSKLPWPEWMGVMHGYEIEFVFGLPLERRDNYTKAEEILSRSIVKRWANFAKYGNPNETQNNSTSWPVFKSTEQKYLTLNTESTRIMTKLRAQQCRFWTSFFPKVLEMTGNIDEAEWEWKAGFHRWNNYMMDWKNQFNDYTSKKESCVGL
T1 sequence (P22303 whole entry): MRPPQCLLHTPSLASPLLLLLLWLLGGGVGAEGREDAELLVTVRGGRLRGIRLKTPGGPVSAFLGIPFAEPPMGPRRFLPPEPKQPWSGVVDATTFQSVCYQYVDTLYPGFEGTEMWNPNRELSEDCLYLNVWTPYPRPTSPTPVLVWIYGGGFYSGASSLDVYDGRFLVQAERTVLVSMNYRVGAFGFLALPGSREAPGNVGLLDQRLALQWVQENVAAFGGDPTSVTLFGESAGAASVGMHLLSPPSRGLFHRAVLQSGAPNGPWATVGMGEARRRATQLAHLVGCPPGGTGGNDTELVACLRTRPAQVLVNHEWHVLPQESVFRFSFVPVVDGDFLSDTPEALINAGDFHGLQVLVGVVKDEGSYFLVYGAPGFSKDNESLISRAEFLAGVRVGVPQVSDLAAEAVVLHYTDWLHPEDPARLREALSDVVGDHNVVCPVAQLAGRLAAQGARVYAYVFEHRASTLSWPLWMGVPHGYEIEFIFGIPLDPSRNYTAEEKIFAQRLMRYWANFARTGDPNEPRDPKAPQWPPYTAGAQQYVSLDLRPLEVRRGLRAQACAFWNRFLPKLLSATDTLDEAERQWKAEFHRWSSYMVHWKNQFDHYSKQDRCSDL

As for `CCN(CC)CCCCCCOc1ccc2c(c1)C(=O)/C(=C/c1ccc(CN(C)Cc3ccccc3)cc1)C2`, the IC50 on Acetylcholinesterase [1] was 0.38 µM; on Cholinesterase, 20.5 µM. For the same compound, the Ratio IC50 in the assay filed under Homo sapiens was determined as 53.9.
With `CN(Cc1ccccc1)Cc1ccc(/C=C2\CCc3cc(OCCCCCN4CCCCC4)ccc3C2=O)cc1`, the Ki on Acetylcholinesterase [2] was 0.0611 µM. Also, the inhibition on Acetylcholinesterase [3] came to 48.3%; in assay [4], 26.9%. Further, the IC50 on Acetylcholinesterase [1] was 0.052 µM; against Cholinesterase, 5.01 µM. Further, in the assay filed under Homo sapiens, the Ratio IC50 was determined as 96.3.
Take `CN(Cc1ccccc1)Cc1ccc(/C=C2\Cc3ccccc3C2=O)cc1`: the IC50 at Acetylcholinesterase [1] worked out at 11.7 µM; on Cholinesterase, 29.9 µM. For the same compound, the Ratio IC50 in the assay filed under Homo sapiens was found to be 2.55.
Take `CCN(CC)CCOc1ccc2c(c1)C(=O)/C(=C/c1ccc(CN(C)Cc3ccccc3)cc1)C2`: the IC50 at Acetylcholinesterase [1] was 1.53 µM; against Cholinesterase it was 11.9 µM. Moreover, the Ratio IC50 in the assay filed under Homo sapiens stood at 7.77.
Regarding `COc1ccc2c(c1)C/C(=C\c1ccc(CN(C)Cc3ccccc3)cc1)C2=O`, the results for the IC50 at Acetylcholinesterase [1] and at Cholinesterase were 28.7 µM and 21.1 µM, respectively. Further, the Ratio IC50 in the assay filed under Homo sapiens turned out to be 0.73.
The corresponding values for `CCN(CC)CCCOc1ccc2c(c1)C(=O)/C(=C/c1ccc(CN(C)Cc3ccccc3)cc1)C2` are 1.32 µM, 11.9 µM and 9.01.
`COc1cc2c(cc1OC)C(=O)C(CC1CCN(Cc3ccccc3)CC1)C2` (stereo not given): in assay [4], the inhibition was below 5%.
For `COc1cc2cc(-c3ccc(CN(C)Cc4ccccc4)cc3)c(=O)oc2cc1OC`, the Ratio IC50 in the assay filed under Homo sapiens was determined as 1110. Also, the inhibition in assay [4] was below 5%.
Consider `CCN(CC)CCCCCCCOc1ccc2c(c1)C(=O)/C(=C/c1ccc(CN(C)Cc3ccccc3)cc1)C2`, for which the results for the half-inhibitory concentration (IC50) at Acetylcholinesterase [1] and at Cholinesterase were 0.51 µM and 33 µM, respectively. Moreover, the Ratio IC50 in the assay listed under Homo sapiens was determined as 64.7.
Regarding `COc1ccc2c(c1)C(=O)/C(=C/c1ccc(CN(C)Cc3ccccc3)cc1)CC2`, the figures for the half-maximal inhibitory concentration (IC50) at Acetylcholinesterase [1] and at Cholinesterase were 5.38 µM and 135 µM, respectively. Further, in the assay filed under Homo sapiens, the Ratio IC50 was 25.1.
The corresponding values for `CN(Cc1ccccc1)Cc1ccc(/C=C2\Cc3ccc(OCCCCN4CCOCC4)cc3C2=O)cc1` are 0.89 µM, 99.8 µM and 112.
Take `CN(Cc1ccccc1)Cc1ccc(/C=C2\Cc3ccc(OCCCCCN4CCCCC4)cc3C2=O)cc1`: the inhibition worked out at 46.8% at Acetylcholinesterase [3] and 27.9% in assay [4]. Further, the IC50 amounted to 0.2 µM on Acetylcholinesterase [1] and 7.7 µM at Cholinesterase. In the assay filed under Homo sapiens, the Ratio IC50 stood at 38.5.
As for `CCN(CC)CCCCOc1ccc2c(c1)C(=O)/C(=C/c1ccc(CN(C)Cc3ccccc3)cc1)C2`, the IC50 worked out at 0.89 µM on Acetylcholinesterase [1] and 3.52 µM against Cholinesterase. Further, the Ratio IC50 in the assay listed under Homo sapiens was 3.95.
On to `CCN(CC)CCCCOc1ccc2c(c1)C/C(=C\c1ccc(CN(C)Cc3ccccc3)cc1)C2=O`, for which the IC50 at Acetylcholinesterase [1] is 3.95 µM; on Cholinesterase, 22.9 µM. Besides, the Ratio IC50 in the assay filed under Homo sapiens was determined as 5.8.
`CCN(CC)CCOc1ccc2c(c1)C/C(=C\c1ccc(CN(C)Cc3ccccc3)cc1)C2=O`: the results for the IC50 at Acetylcholinesterase [1] and at Cholinesterase were 2.9 µM and 22.5 µM, respectively. In addition, the Ratio IC50 in the assay listed under Homo sapiens was 7.76.
The corresponding values for `COc1ccc2c(c1)CC/C(=C\c1ccc(CN(C)Cc3ccccc3)cc1)C2=O` are 0.11 µM, 90.3 µM and 820.
On to `CCN(CC)CCCOc1ccc2c(c1)C/C(=C\c1ccc(CN(C)Cc3ccccc3)cc1)C2=O`, for which the IC50 at Acetylcholinesterase [1] was 1.61 µM; at Cholinesterase, 11.4 µM. Also, in the assay filed under Homo sapiens, the Ratio IC50 came to 7.08.
Regarding `COc1cc2c(cc1OC)C(=O)/C(=C/c1ccc(CN(C)Cc3ccccc3)cc1)C2`, the IC50 turned out to be 1.14 µM at Acetylcholinesterase [1] and 144 µM on Cholinesterase. In the assay filed under Homo sapiens, the Ratio IC50 turned out to be 126.
With `COc1ccc2c(c1)C(=O)/C(=C/c1ccc(CN(C)Cc3ccccc3)cc1)C2`, the inhibition (at Acetylcholinesterase [3]; in assay [4]) was below 5% each time. The results for the IC50 on Acetylcholinesterase [1] and against Cholinesterase were 0.63 µM and 7.93 µM, respectively. The Ratio IC50 in the assay filed under Homo sapiens is 12.6.
`CCN(Cc1ccccc1)Cc1ccc(/C=C2\Cc3ccc(OC)cc3C2=O)cc1`: the IC50 on Acetylcholinesterase [1] is 4.93 µM; at Cholinesterase it was 98.1 µM. Besides, the Ratio IC50 in the assay listed under Homo sapiens was 19.9.
The corresponding values for `COc1cc2c(cc1OC)C(=O)/C(=C/c1ccc(CN(C)Cc3ccccc3)cc1)CC2` are 0.18 µM, 72.8 µM and 404.
Turning to `CCN(CC)CCCCCOc1ccc2c(c1)CC/C(=C\c1ccc(CN(C)Cc3ccccc3)cc1)C2=O`, the inhibition turned out to be 42.9% on Acetylcholinesterase [3] and 26.4% in assay [4]. Also, the IC50 at Acetylcholinesterase [1] was 0.056 µM; against Cholinesterase, 8.05 µM. In addition, in the assay listed under Homo sapiens, the Ratio IC50 was 144.
The corresponding values for `CCN(CC)CCCCCOc1ccc2c(c1)C(=O)/C(=C/c1ccc(CN(C)Cc3ccccc3)cc1)C2` are 29.7%, 27.7%, 0.19 µM, 2.7 µM and 14.2.
Take `CN(Cc1ccccc1)Cc1ccc(/C=C2\Cc3ccc(OCCCCN4CCCCC4)cc3C2=O)cc1`: the results for the IC50 at Acetylcholinesterase [1] and on Cholinesterase were 0.18 µM and 10 µM, respectively. Further, the Ratio IC50 in the assay listed under Homo sapiens came to 55.5.
